Activity calls are given as the source filed them. The calls are words filed in the database; no cut-off is given here.
Assays:
[1] = molecular target: T1, Protein arginine N-methyltransferase 6 (Homo sapiens, UniProt Q96LA8); assay: Inhibition of human PRMT6 using [3H]SAM as donor and [3H]methylated biotin-labeled peptide as substrate by scintillation proximity assay
How it was run: (§1)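 Compound titrated into the reaction; 1 h enzyme–compound preincubation stated for PRMT6. Methylated peptide captured on streptavidin/scintillant-coated plates and counted (cpm). IC50 from concentration–response, triplicate, mean ± SD.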
Target sequence in this assay (Q96LA8 whole entry): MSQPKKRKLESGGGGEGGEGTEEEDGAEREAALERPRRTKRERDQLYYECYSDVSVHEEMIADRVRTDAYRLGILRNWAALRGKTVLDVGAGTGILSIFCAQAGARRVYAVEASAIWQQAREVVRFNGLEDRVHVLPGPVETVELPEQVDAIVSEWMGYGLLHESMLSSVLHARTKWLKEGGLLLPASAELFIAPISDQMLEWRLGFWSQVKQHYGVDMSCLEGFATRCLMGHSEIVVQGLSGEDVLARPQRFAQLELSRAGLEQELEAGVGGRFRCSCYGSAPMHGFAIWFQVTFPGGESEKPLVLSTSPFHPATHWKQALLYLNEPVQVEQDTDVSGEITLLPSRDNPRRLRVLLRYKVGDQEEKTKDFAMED

[2] = molecular target: T2, Protein arginine N-methyltransferase 8 (Homo sapiens, UniProt Q9NR22); assay: Covalent binding affinity to human PRMT8 assessed as covalent adduct. formation at 300 uM pre-incubated for 1 hr by mass spectrometry
T2 sequence (Q9NR22 2-394 limits assumed): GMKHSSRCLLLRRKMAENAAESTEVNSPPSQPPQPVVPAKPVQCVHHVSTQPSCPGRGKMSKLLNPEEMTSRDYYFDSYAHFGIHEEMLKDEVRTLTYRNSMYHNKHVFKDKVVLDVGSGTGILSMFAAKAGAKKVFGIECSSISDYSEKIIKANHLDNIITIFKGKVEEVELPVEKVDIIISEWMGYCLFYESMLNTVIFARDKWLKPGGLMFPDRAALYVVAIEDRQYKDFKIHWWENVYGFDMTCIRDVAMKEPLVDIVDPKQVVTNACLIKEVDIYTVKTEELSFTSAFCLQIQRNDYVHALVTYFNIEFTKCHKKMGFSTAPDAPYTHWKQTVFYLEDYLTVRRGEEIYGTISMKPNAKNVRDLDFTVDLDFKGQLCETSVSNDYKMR
How it was run: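 PRMT protein at 15 μM was incubated 1 h at room temperature with a 20-fold molar excess of inhibitor (300 μM). The reaction was quenched with 0.1% aqueous TFA, separated by HPLC (5–95% acetonitrile in water) and analysed by ESI time-of-flight LC/MS for protein–ligand adduct mass.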

[3] = molecular target: Protein arginine N-methyltransferase 1 (Homo sapiens, UniProt Q99873); assay: Inhibition of human PRMT1 using [3H]SAM as donor and [3H]methylated biotin-labeled peptide as substrate by scintillation proximity assay
Protein arginine N-methyltransferase 1, sequence (Q99873 whole entry): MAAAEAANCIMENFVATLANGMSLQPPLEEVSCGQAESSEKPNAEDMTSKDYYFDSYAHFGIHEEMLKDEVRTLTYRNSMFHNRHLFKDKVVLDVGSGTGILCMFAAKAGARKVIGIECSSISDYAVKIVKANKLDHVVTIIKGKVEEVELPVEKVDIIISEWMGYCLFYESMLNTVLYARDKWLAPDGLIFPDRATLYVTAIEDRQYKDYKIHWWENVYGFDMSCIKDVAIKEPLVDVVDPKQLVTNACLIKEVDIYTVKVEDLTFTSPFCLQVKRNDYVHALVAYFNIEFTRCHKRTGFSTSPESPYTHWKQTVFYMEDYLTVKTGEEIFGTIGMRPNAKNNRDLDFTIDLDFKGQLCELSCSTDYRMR

[4] = molecular target: T3, Histone-arginine methyltransferase CARM1 (Homo sapiens, UniProt Q86X55); assay: Inhibition of human PRMT4 using [3H]SAM as donor and [3H]methylated biotin-labeled peptide as substrate by scintillation proximity assay; how it was run: as §1
T3 sequence (Q86X55 whole entry): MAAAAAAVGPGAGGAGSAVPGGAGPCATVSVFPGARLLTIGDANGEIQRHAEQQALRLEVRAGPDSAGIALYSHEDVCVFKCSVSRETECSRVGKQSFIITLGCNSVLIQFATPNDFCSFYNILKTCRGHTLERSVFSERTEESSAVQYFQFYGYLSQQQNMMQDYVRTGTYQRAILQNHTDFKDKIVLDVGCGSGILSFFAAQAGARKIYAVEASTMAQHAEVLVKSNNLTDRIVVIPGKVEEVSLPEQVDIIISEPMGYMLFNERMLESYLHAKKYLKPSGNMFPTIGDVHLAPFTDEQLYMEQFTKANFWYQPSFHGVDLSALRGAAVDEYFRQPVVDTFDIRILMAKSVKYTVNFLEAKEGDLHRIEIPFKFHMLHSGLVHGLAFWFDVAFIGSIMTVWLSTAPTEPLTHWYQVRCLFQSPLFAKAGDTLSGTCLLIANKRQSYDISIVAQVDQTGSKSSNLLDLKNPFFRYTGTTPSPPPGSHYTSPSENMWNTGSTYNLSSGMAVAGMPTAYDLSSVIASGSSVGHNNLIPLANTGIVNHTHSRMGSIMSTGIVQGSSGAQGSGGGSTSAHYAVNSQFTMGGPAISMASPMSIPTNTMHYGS

Homo sapiens [5] = organism: Homo sapiens; assay: Selectivity index, ratio of IC50 for human PRMT3 to IC50 for human PRMT6
[6] = molecular target: Protein arginine N-methyltransferase 3 (Homo sapiens, UniProt O60678); assay: Inhibition of PRMT3 (unknown origin) expressed in HEK293T cells were co-transfected with GFP-tagged histone H4 peptide assessed as reduction in H4R3 arginine asymmetric dimethylation at 0.2 to 20 uM incubated for 20 hrs; assay type: cell-based
Protein arginine N-methyltransferase 3, sequence (O60678 2-531 limits assumed): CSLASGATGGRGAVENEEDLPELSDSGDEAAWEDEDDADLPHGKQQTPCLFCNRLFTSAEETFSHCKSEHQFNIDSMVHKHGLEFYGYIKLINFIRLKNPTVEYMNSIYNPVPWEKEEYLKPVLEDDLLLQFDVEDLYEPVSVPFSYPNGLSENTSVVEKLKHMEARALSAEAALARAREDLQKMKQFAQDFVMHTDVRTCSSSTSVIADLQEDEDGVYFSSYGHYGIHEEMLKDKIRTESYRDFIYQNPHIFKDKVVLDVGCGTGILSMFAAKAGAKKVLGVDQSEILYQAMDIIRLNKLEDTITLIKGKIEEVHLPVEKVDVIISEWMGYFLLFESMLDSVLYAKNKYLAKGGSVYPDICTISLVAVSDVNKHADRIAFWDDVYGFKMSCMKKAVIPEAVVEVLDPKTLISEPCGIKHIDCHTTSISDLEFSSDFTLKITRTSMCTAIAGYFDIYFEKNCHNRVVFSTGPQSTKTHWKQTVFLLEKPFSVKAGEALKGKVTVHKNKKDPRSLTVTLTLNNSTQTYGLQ

PNT2 = assay: Toxicity in human PNT2 cells assessed as reduction in cell viability up to 20 uM incubated for 3 days by CCK8 assay; assay type: cell-based; settings: pnt2, 72 h
How it was run: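 Cells seeded 1×10^4 per well in triplicate, treated after 24 h with serial dilutions from 20 μM for 3 days; CCK-8 (WST-8) added, 4 h at 37 °C, absorbance at 450 nm; mean ± SD of three replicate experiments.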

[7] = molecular target: Protein arginine N-methyltransferase 5 (Homo sapiens) (UniProt O14744); assay: Inhibition of PRMT5 (unknown origin) assessed as reduction in incorporation of [3H]-labeled methyl group into biotinylated substrate using [3H-SAM] at 10 uM incubated for 1 hr by scintillation proximity assay
Protein arginine N-methyltransferase 5 (Homo sapiens), sequence (O14744 whole entry): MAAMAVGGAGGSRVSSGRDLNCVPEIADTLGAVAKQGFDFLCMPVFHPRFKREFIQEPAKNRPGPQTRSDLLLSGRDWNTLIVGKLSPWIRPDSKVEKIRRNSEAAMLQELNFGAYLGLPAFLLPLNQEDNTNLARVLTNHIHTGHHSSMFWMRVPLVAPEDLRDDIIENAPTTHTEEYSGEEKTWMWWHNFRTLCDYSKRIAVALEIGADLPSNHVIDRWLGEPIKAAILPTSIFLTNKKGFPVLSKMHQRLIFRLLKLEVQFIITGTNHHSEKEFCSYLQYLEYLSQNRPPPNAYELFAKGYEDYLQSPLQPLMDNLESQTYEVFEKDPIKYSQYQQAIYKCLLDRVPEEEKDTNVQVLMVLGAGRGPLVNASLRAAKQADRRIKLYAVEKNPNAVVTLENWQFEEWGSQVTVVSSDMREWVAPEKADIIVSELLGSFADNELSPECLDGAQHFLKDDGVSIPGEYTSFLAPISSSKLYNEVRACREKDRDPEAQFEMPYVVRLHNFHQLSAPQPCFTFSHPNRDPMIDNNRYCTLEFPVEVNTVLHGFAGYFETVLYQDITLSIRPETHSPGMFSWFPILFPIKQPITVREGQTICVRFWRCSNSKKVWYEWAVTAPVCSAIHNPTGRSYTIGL
How it was run: (§2)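 Panel of 33 methyltransferases (22 PKMTs, 3 DNMTs, 8 PRMTs), each tested at 10 and 50 μM compound. Activity was read as ³H-methyl transfer from ³H-SAM in a radiometric assay done as previously described.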

[8] = molecular target: T2, Protein arginine N-methyltransferase 8; assay: Inhibition of PRMT8 (unknown origin) assessed as reduction in incorporation of [3H]-labeled methyl group into biotinylated substrate using [3H-SAM] at 10 uM incubated for 1 hr by scintillation proximity assay; how it was run: as §2
[9] = molecular target: N-lysine methyltransferase KMT5A (Homo sapiens) (UniProt Q9NQR1); assay: Inhibition of SETD8 (unknown origin) assessed as reduction in incorporation of [3H]-labeled methyl group into biotinylated substrate using [3H-SAM] at 10 uM incubated for 1 hr by scintillation proximity assay; how it was run: as §2
N-lysine methyltransferase KMT5A (Homo sapiens), sequence (Q9NQR1 whole entry): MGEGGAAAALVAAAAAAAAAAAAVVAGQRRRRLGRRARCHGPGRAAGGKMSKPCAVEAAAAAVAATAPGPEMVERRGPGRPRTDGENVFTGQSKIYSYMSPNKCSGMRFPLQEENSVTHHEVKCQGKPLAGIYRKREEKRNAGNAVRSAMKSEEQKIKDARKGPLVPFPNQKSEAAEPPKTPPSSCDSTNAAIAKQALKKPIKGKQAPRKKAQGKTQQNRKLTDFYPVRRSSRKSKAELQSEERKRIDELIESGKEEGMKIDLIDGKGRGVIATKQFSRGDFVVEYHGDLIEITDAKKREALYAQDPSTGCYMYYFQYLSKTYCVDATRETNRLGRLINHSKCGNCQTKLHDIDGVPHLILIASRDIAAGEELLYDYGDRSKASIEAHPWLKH

[10] = molecular target: Histone-lysine N-methyltransferase 2A (Homo sapiens) (UniProt Q03164); assay: Inhibition of MLL1 (unknown origin) assessed as reduction in incorporation of [3H]-labeled methyl group into biotinylated substrate using [3H-SAM] at 10 uM incubated for 1 hr by scintillation proximity assay; how it was run: as §2
[11] = molecular target: Histone-lysine N-methyltransferase 2C (Homo sapiens) (UniProt Q8NEZ4); assay: Inhibition of MLL3 (unknown origin) assessed as reduction in incorporation of [3H]-labeled methyl group into biotinylated substrate using [3H-SAM] at 10 uM incubated for 1 hr by scintillation proximity assay; how it was run: as §2
[12] = molecular target: Histone-lysine N-methyltransferase KMT5B (Homo sapiens) (UniProt Q4FZB7); assay: Inhibition of SUV420H1 (unknown origin) assessed as reduction in incorporation of [3H]-labeled methyl group into biotinylated substrate using [3H-SAM] at 10 uM incubated for 1 hr by scintillation proximity assay
Histone-lysine N-methyltransferase KMT5B (Homo sapiens), sequence (Q4FZB7 whole entry, looked up): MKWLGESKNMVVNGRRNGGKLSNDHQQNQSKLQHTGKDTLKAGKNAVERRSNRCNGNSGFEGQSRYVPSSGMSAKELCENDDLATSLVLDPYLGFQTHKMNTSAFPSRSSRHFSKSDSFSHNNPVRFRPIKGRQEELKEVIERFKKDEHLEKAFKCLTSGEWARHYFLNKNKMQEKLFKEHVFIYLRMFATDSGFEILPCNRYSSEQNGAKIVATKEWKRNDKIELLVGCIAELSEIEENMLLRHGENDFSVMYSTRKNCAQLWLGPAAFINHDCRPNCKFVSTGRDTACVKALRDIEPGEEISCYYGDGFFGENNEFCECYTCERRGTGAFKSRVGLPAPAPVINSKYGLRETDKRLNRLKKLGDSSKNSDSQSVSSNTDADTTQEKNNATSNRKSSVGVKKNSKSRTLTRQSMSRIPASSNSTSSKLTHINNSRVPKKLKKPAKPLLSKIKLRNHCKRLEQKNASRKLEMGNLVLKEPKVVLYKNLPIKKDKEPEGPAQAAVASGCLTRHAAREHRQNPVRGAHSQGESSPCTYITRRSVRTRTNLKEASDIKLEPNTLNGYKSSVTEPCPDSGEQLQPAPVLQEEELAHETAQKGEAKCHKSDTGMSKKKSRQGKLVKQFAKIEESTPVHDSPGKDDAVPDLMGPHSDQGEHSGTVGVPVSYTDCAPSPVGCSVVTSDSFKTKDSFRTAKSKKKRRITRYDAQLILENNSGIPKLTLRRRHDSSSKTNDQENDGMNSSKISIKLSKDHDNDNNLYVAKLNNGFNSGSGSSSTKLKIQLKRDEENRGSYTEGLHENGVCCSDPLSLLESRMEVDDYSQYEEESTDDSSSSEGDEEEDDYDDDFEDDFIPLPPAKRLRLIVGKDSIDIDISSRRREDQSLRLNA

[13] = molecular target: Histone-lysine N-methyltransferase KMT5C (Homo sapiens) (UniProt Q86Y97); assay: Inhibition of SUV420H2 (unknown origin) assessed as reduction in incorporation of [3H]-labeled methyl group into biotinylated substrate using [3H-SAM] at 10 uM incubated for 1 hr by scintillation proximity assay
Histone-lysine N-methyltransferase KMT5C (Homo sapiens), sequence (Q86Y97 whole entry, looked up): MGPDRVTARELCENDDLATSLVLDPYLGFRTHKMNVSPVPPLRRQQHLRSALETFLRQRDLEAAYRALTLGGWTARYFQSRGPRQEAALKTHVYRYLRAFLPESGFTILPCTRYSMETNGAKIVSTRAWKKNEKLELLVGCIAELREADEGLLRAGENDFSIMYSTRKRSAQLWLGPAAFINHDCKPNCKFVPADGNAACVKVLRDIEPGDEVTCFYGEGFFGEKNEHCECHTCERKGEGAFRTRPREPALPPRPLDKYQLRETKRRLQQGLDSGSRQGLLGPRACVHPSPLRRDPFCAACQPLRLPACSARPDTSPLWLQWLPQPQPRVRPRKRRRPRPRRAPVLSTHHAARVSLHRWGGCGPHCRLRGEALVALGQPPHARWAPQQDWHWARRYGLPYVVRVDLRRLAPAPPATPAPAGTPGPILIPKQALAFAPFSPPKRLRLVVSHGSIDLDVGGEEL

[14] = molecular target: RNA 5'-monophosphate methyltransferase (Homo sapiens) (UniProt Q7Z5W3); assay: Inhibition of BCDIN3D (unknown origin) assessed as reduction in incorporation of [3H]-labeled methyl group into biotinylated substrate using [3H-SAM] at 10 uM incubated for 1 hr by scintillation proximity assay
RNA 5'-monophosphate methyltransferase (Homo sapiens), sequence (Q7Z5W3 whole entry): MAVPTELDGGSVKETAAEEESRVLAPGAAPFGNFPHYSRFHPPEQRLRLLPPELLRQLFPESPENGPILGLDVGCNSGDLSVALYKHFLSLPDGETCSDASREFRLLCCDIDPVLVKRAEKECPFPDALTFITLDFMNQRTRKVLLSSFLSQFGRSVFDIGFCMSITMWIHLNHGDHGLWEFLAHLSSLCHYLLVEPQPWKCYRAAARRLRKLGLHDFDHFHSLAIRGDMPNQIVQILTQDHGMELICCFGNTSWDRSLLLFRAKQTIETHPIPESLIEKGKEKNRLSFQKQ

[15] = molecular target: Histone-lysine N-methyltransferase ASH1L (Homo sapiens) (UniProt Q9NR48); assay: Inhibition of ASH1L (unknown origin) at 10 uM using [3H-SAM] and nucleosome as substrate incubated for 1 hr by scintillation proximity assay; how it was run: as §2
[16] = molecular target: T1, Protein arginine N-methyltransferase 6; assay: Inhibition of PRMT6 (unknown origin) assessed as reduction in incorporation of [3H]-labeled methyl group into biotinylated substrate using [3H-SAM] at 50 uM incubated for 1 hr by scintillation proximity assay relative to control; how it was run: as §2
Target sequence in this assay (Q96LA8 whole entry, looked up): as the sequence (Q96LA8 whole entry) above

[17] = molecular target: T2, Protein arginine N-methyltransferase 8; assay: Inhibition of PRMT8 (unknown origin) assessed as reduction in incorporation of [3H]-labeled methyl group into biotinylated substrate using [3H-SAM] at 50 uM incubated for 1 hr by scintillation proximity assay relative to control; how it was run: as §2
Homo sapiens [18] = organism: Homo sapiens; assay: Inhibition of DNMT3A/3L (unknown origin) at 50 uM using un-biotinylated Poly(2'-deoxyinosinic-2'-deoxycytidylic acid) substrate using [3H-SAM] at 50 uM incubated for 1 hr by scintillation proximity assay relative to control; how it was run: as §2

Question: Which IC50 ([1]; read-out: IC50) does the source give for C=CC(=O)Nc1cccc(-c2c[nH]cc2CN(C)CCN)c1 here?
Answer: 0.018 µM

Question: And the IC50 ([1]; read-out: pIC50 (converted))?
Answer: 0.0158 µM

Question: And the Activity [2]?
Answer: inactive

Question: And the IC50 [3]?
Answer: 0.1 µM

Question: And the IC50 [4]?
Answer: 0.48 µM

Question: What about the Ratio IC50 (Homo sapiens [5]) of the same compound?
Answer: 167

Question: And the inhibition [6]?
Answer: inactive

Question: What about the Activity (PNT2) of the same compound?
Answer: Non-Toxic

Question: What about the inhibition [7] of the same compound?
Answer: inactive

Question: What about the inhibition [8] of the same compound?
Answer: > 90%

Question: What about the inhibition [9] of the same compound?
Answer: inactive

Question: What about the inhibition [10] of the same compound?
Answer: inactive

Question: What about the inhibition [11] of the same compound?
Answer: inactive

Question: And the inhibition [12]?
Answer: inactive

Question: What about the inhibition [13] of the same compound?
Answer: inactive

Question: What about the inhibition [14] of the same compound?
Answer: inactive

Question: And the inhibition [15]?
Answer: inactive

Question: And the inhibition [16]?
Answer: > 50%

Question: What about the inhibition [17] of the same compound?
Answer: > 50%

Question: What about the inhibition (Homo sapiens [18]) of the same compound?
Answer: > 50%

Source: ChEMBL document CHEMBL4342528, “Discovery of a First-in-Class Protein Arginine Methyltransferase 6 (PRMT6) Covalent Inhibitor” (J Med Chem, 2020)
